Data set [1] is described as follows: Selectivity index, ratio of CC50 for cytotoxicity in human Huh7.5 cells assessed as reduction in cell viability incubated for 96 hrs by MTT assay to EC50 for antiviral activity against HCV J6/JFH/JC1 infected in human Huh7.5 cells incubated for 72 hrs by In-Cell Western assay. The data set is classed as toxicity, cell-based. The note with it: read-out: Ratio CC50/EC50. The method in brief: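 HCVcc (MOI=0.1) infected Huh7.5 cells co-treated with eight-step 1:5 serial dilutions, triplicate wells. After 72 h, fixed, permeabilized, and stained for HCV Core and GAPDH with IR-dye secondaries. Core normalized to GAPDH. CC50 came from MTT at 96 h in uninfected Huh7.5 cells. EC50/CC50 were derived by Reed & Muench, mean ± SD of three independent experiments.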
In general terms: Tetrazolium assays rely on reduction of a dye to a coloured formazan, in cell work by metabolically active cells.

In data set [2] the test system is Hepatitis C virus. The data set is described as follows: Antiviral activity against HCV J6/JFH/JC1 infected in human Huh7.5 cells incubated for 72 hrs by In-Cell Western assay. The note with it: J6/JFH/JC1, Huh7.5, 72 h. Type of data set: functional, organism-based, Hepacivirus hominis. The method in brief: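 Huh7.5 cells infected with HCVcc (MOI 0.1) and treated with compound at the same time for 72 h. Cells fixed with PFA, permeabilized, then stained for HCV Core and GAPDH with IR-dye secondaries. Core signal normalized to GAPDH. Eight-step 1:5 dilutions in triplicate; EC50 by Reed & Muench; mean of three experiments.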

Data set [3] can be described thus: Cytotoxicity in human Huh7.5 cells assessed as reduction in cell viability incubated for 96 hrs by MTT assay. The data set is classed as cell-based. The procedure, abridged:
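Huh7.5 cells seeded 24 h before compound addition. Viability read by MTT at 96 h. Eight-step 1:5 serial dilutions in triplicate; CC50 by Reed & Muench; three independent experiments.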

Data set [4] relates to Hepatitis C virus. The data set is described as follows: Antiviral activity against HCV J6/JFH/JC1 infected in human Huh7.5 cells assessed as reduction in viral RNA levels incubated for 72 hrs by qRT-PCR analysis. The note with it: J6/JFH/JC1, Huh7.5, 72 h. Type of data set: functional, organism-based, Hepacivirus hominis. The method in brief:
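Huh7.5 cells seeded 24 h, then infected with wild-type (or mutant) HCV with compound added at the same time. Incubated 72 h. Intracellular HCV RNA measured by qRT-PCR, 2^-ΔCt method, normalized to GAPDH. Eight-step 1:5 serial dilutions in triplicate; EC50 by Reed & Muench; three independent experiments.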

Bounds are passed on as bounds.

As to `CCC(=O)N(C)CCN(C)c1ccc(C#N)c(CN2CCN(c3ccc(Cl)cc3)CC2)c1`, the selectivity ratio in data set [1] worked out at 5. Besides, the 50% effective concentration (EC50) in the data set with Hepatitis C virus [2] is 7.29 µM. Further, the CC50 at 96 h in data set [3] amounted to 40 µM.
On the same counts, the results for `CN(C)CCN(C)c1ccc(C#N)c(CN2CCN(c3ccc(Cl)cc3F)CC2)c1` are 64, 0.205 µM and 13.2 µM.
On the same counts, the results for `CN(C)CCN(C)c1ccc(C#N)c(CN2CCNCC2)c1` are over 5, 35 µM and over 200 µM.
On the same counts, the results for `CN(C)CCN(C)c1ccc(C#N)c(CN2CCN(c3ccc(C#N)cc3)CC2)c1` are 4, 1.87 µM and 9.05 µM.
As for `COc1ccc(NCc2cc(N3CCN(C)CC3)ccc2C#N)cc1`, in the data set on Hepatitis C virus [4], the EC50 was determined as 2.14 µM. For the same compound, the CC50 at 96 h in data set [3] came to 48.2 µM.
In the case of `Cc1ccc(N2CCN(Cc3cc(N(C)CCN(C)C)ccc3C#N)CC2)cc1`, the selectivity ratio in data set [1] amounted to 90. This compound also came in with an EC50 in the data set with Hepatitis C virus [2] of 0.399 µM. Moreover, the CC50 at 96 h in data set [3] came to 36.2 µM.
Consider `CN(C)CCN(C)c1ccc(C#N)c(CN2CCN(c3ccc(Cl)nc3)CC2)c1`, for which the selectivity ratio in data set [1] came out at 21. In the data set with Hepatitis C virus [2], it took 2.51 µM to reach a half-maximal effect (EC50). Besides, the CC50 at 96 h in data set [3] was 52.6 µM.
Consider `COc1ccc(N2CCN(Cc3cc(N(C)CCN(C)C)ccc3C#N)CC2)cc1`, for which the selectivity ratio in data set [1] was 31. For the same compound, in the data set on Hepatitis C virus [2], the EC50 was 1.44 µM. Further, the CC50 at 96 h in data set [3] came out at 45.5 µM.
On the same counts, the results for `N#Cc1ccc(N2CCC(N3CCCC3)CC2)cc1CN1CCN(c2ccc(Cl)cc2)CC1` are 42, 0.318 µM and 13.5 µM.
On the same counts, the results for `CN(C)c1ccc(C#N)c(CN2CCN(c3ccc(Cl)cc3)CC2)c1` are over 3, 57.5 µM and over 200 µM.
As to `CN(C)CCN(C)c1ccc(C#N)c(CN2CCN(c3ccc(Cl)cc3Cl)CC2)c1`, the selectivity ratio in data set [1] was 59. The same compound returned an EC50 in the data set on Hepatitis C virus [2] of 0.166 µM. The CC50 at 96 h in data set [3] is 9.85 µM.
On the same counts, the results for `N#Cc1ccc(OCCN2CCCC2)cc1CN1CCN(c2ccc(Cl)cc2)CC1` are 20, 0.814 µM and 16.6 µM.
Take `CN(C)CCN(C)c1ccc(C#N)cc1CN1CCN(c2ccc(Cl)cc2)CC1`: the selectivity ratio in data set [1] was determined as 11. Moreover, the EC50 with Hepatitis C virus [2] turned out to be 1.33 µM. The CC50 at 96 h in data set [3] turned out to be 14.6 µM.
For the compound `CN(C)CCN(C)c1ccc(C#N)c(CN2CCN(c3ccncc3)CC2)c1`, in data set [1], the selectivity ratio was 16. Also, a half-maximal effect with Hepatitis C virus [2] (EC50) was put at 2.74 µM. In addition, the CC50 at 96 h in data set [3] was found to be 44.7 µM.
Taken in the same sequence, the figures for `CN1CCN(c2ccc(C#N)c(CN3CCN(c4ccc(Cl)cc4)CC3)c2)CC1` were 20, 0.783 µM and 16.1 µM.
Taken in the same sequence, the figures for `CN(C)CCCN(C)c1ccc(C#N)c(CN2CCN(c3ccc(Cl)cc3)CC2)c1` were 36, 0.423 µM and 15.6 µM.
Taken in the same sequence, the figures for `N#Cc1ccc(NCCN2CCOCC2)cc1CN1CCN(c2ccc(Cl)cc2)CC1` were 16, 4.69 µM and 76.3 µM.
In the case of `CN(C)CCNc1ccc(C#N)c(CN2CCN(c3ccc(Cl)cc3)CC2)c1`, in data set [1], the selectivity ratio turned out to be 15. The EC50 in the data set on Hepatitis C virus [2] came to 0.952 µM. In data set [3], the CC50 at 96 h came out at 14.8 µM.
With `Cc1ccc(NCc2cc(N3CCCCC3)ccc2C#N)cc1`, in the data set on Hepatitis C virus [4], the EC50 is over 7.41 µM. Also, the CC50 at 96 h in data set [3] amounted to 11.4 µM.
As for `CN(C)CCN(C)c1ccc(C#N)c(CN2CCN(Cc3ccc(Cl)cc3)CC2)c1`, in data set [1], the selectivity ratio was 14. This compound showed an EC50 with Hepatitis C virus [2] of 1.05 µM. In addition, in data set [3], the CC50 at 96 h came to 15.6 µM.
Taken in the same sequence, the figures for `N#Cc1ccc(NCc2ccccn2)cc1CN1CCN(c2ccc(Cl)cc2)CC1` were over 14, 13.7 µM and over 200 µM.
On the same counts, the results for `Cc1cc(Cl)ccc1N1CCN(Cc2cc(N(C)CCN(C)C)ccc2C#N)CC1` are 49, 0.203 µM and 10.1 µM.
For `CC1CN(Cc2cc(N(C)CCN(C)C)ccc2C#N)CCN1c1ccc(Cl)cc1` (stereo not drawn), the selectivity ratio in data set [1] came to 42. Further, in the data set with Hepatitis C virus [2], the concentration for a half-maximal effect (EC50) stood at 0.321 µM. The CC50 at 96 h in data set [3] was found to be 13.7 µM.
In the case of `CN1CCN(c2ccc(C#N)c(CNc3ccc(Cl)cc3)c2)CC1`, the EC50 in the data set on Hepatitis C virus [4] is 0.42 µM. In data set [3], the CC50 at 96 h is 18.3 µM.
Regarding `CN(C)CCN(C)c1ccc(C#N)c(CN2CCN(c3ccc(Cl)cc3[N+](=O)[O-])CC2)c1`, the selectivity ratio in data set [1] came out at 57. Moreover, the concentration giving a half-maximal response (EC50) with Hepatitis C virus [2] is 0.217 µM. Further, the CC50 at 96 h in data set [3] worked out at 12.5 µM.
In the case of `CN(C)CCN(C)c1ccc(C#N)c(CN2CCN(c3ccc([N+](=O)[O-])cc3)CC2)c1`, in data set [1], the selectivity ratio worked out at 40. This compound had an EC50 in the data set on Hepatitis C virus [2] of 0.314 µM. In data set [3], the CC50 at 96 h amounted to 12.8 µM.
Take `CN(C)CCN(C)c1ccc(C#N)c(CN2CCN(c3ccc(N)cc3)CC2)c1`: the selectivity ratio in data set [1] was 8. In the data set with Hepatitis C virus [2], this compound gave an EC50 of 6.43 µM. Besides, in data set [3], the CC50 at 96 h came to 55.2 µM.
For the compound `Cc1ccc(NCc2cc(N3CCNCC3)ccc2C#N)cc1`, the EC50 in the data set with Hepatitis C virus [4] came out at 1.68 µM. Besides, the CC50 at 96 h in data set [3] is 18.8 µM.
For the compound `N#Cc1ccc(N2CCNC(=O)C2)cc1CN1CCN(c2ccc(Cl)cc2)CC1`, the selectivity ratio in data set [1] is over 2. Besides, in the data set on Hepatitis C virus [2], the EC50 came out at 79.4 µM. Besides, in data set [3], the cytotoxic concentration (CC50) at 96 h is over 200 µM.
For `CCN1CCCC1CNc1ccc(C#N)c(CN2CCN(c3ccc(Cl)cc3)CC2)c1` (stereo not drawn), the selectivity ratio in data set [1] came out at 16. In the data set with Hepatitis C virus [2], this compound had an EC50 of 0.454 µM. The CC50 at 96 h in data set [3] was 7.64 µM.
On the same counts, the results for `CC(C)CCNc1ccc(C#N)c(CN2CCN(c3ccc(Cl)cc3)CC2)c1` are over 1, 119 µM and over 200 µM.
Consider `CN1CCCN(c2ccc(C#N)c(CN3CCN(c4ccc(Cl)cc4)CC3)c2)CC1`, for which the selectivity ratio in data set [1] was determined as 81. The compound further had an EC50 in the data set on Hepatitis C virus [2] of 0.153 µM. The CC50 at 96 h in data set [3] stood at 12.5 µM.
Taken in the same sequence, the figures for `CN(C)CCN(C)c1ccc(C#N)c(CN2CCN(c3ccccc3)CC2)c1` were 55, 0.902 µM and 50.2 µM.
On the same counts, the results for `CN(C)CCN(C)c1ccc(C(N)=O)c(CN2CCN(c3ccc(Cl)cc3)CC2)c1` are 13, 1.16 µM and 15.5 µM.
Consider `CN(C)CCN(C)c1ccc(C#N)c(CN2CCN(c3ccc(F)cc3)CC2)c1`, for which the selectivity ratio in data set [1] came to 70. The compound also showed an EC50 in the data set with Hepatitis C virus [2] of 0.749 µM. Besides, the CC50 at 96 h in data set [3] turned out to be 52.1 µM.
For the compound `CNCCN(C)c1ccc(C#N)c(CN2CCN(c3ccc(Cl)cc3)CC2)c1`, in data set [1], the selectivity ratio amounted to 54. The compound also gave an EC50 with Hepatitis C virus [2] of 0.289 µM. The CC50 at 96 h in data set [3] is 15.8 µM.
As for `CN(C)CCN(C)c1cccc(CN2CCN(c3ccc(Cl)cc3)CC2)c1`, the selectivity ratio in data set [1] was 14. Moreover, the EC50 with Hepatitis C virus [2] amounted to 0.936 µM. Further, in data set [3], the CC50 at 96 h was found to be 13.6 µM.
As for `N#Cc1ccc(N2CCNCC2)cc1CN1CCN(c2ccc(Cl)cc2)CC1`, in data set [1], the selectivity ratio came to 20. In the data set on Hepatitis C virus [2], this compound registered an EC50 of 0.657 µM. The CC50 at 96 h in data set [3] was 13.7 µM.
Turning to `CN(C)CCN(C)c1ccc(C#N)c(CN2CCC(c3ccc(Cl)cc3)CC2)c1`, in data set [1], the selectivity ratio is 26. In the data set with Hepatitis C virus [2], this compound returned an EC50 of 0.142 µM. For the same compound, the CC50 at 96 h in data set [3] is 3.75 µM.

For orientation: EC50 means the concentration that produces a half-maximal response. The CC50 is the concentration that lowers cell viability or growth by half.

Source of the values: ChEMBL document CHEMBL4613269, “2-((4-Arylpiperazin-1-yl)methyl)benzonitrile Derivatives as Orally Available Inhibitors of Hepatitis C Virus with a Novel Mechanism of Action” (J Med Chem, 2020).
